This is an account of results in ChEMBL document CHEMBL1125647, “Synthesis and siderophore and antibacterial activity of N5-acetyl-N5-hydroxy-L-ornithine-derived siderophore-beta-lactam conjugates: iron-transport-mediated drug delivery” (1991).

Common to all, as to type: functional
In assay [1] the test system is Escherichia coli. The experiment in a line: Minimum inhibitory concentration was measured against Escherichia coli EC14. A digest of the protocol:
(§1)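 Standard agar dilution method; MICs determined externally by an industrial partner rather than in the authors' lab.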

For assay [2], the system named is Escherichia coli. Nature of the assay: cell growth was measured against Escherichia coli AN193 using liquid growth assay at 0h. A digest of the protocol: (§2)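 Overnight cultures diluted 1:500 into Luria broth containing EDDA 10 μg/mL, with or without test compound at 100 μg/mL. Turbidity read as absorbance at 650 nm (table heading) at 0, 2 and 8 h. SA240 is an iucD:Tn5 siderophore-deficient derivative of SA100. RW193 is E. coli K12 entA, fhuA-positive. AN193 is entA, fhuA-negative, lacking the ferrichrome receptor.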

The subject of assay [3] is Escherichia coli. The experiment in a line: cell growth was measured against Escherichia coli AN193 using liquid growth assay at 2 hr. The procedure, abridged: as §2
Assay [4] deals with Escherichia coli. The experiment in a line: cell growth was measured against Escherichia coli AN193 using liquid growth assay at 8 hr. The procedure, abridged:
as §2

In assay [5] the test system is Escherichia coli. The experiment in a line: cell growth was measured against Escherichia coli RW193 using liquid growth assay at 0h. A digest of the protocol: as §2
The subject of assay [6] is Escherichia coli. Nature of the assay: cell growth was measured against Escherichia coli RW193 using liquid growth assay at 2 hr. The procedure, abridged: as §2
In assay [7] the test system is Escherichia coli. Nature of the assay: cell growth was measured against Escherichia coli RW193 using liquid growth assay at 8 hr. A digest of the protocol: as §2
For a further assay, the system named is Pseudomonas. Nature of the assay: Minimum inhibitory concentration was measured against Pseudomonas X528. The procedure, abridged: as §1
In assay [8] the test system is Salmonella. Nature of the assay: Minimum inhibitory concentration was measured against salmonella 1135. The procedure, abridged: as §1
In assay [9] the test system is Salmonella. The experiment in a line: Minimum inhibitory concentration was measured against salmonella X514. The procedure, abridged: as §1
For assay [10], the system named is Shigella flexneri. Nature of the assay: cell growth was measured against Shigella flexneri SA240 using liquid growth assay at 2 hr. The procedure, abridged: as §2
Assay [11] has as its system Shigella flexneri. Nature of the assay: cell growth was measured against Shigella flexneri SA240 using liquid growth assay at 8 hr. The procedure, abridged:
as §2

The subject of assay [12] is Shigella flexneri. Nature of the assay: cell growth was measured against Shigella flexneri SA240 using liquid growth assay at 0h. A digest of the protocol: as §2
The test system of assay [13] is Staphylococcus epidermidis. Nature of the assay: Minimum inhibitory concentration was measured against staphylococcus epidermidis 222. The procedure, abridged: as §1
The test system of another assay is Streptococcus pneumoniae. Nature of the assay: Minimum inhibitory concentration was measured against streptococcus pneumonia PARK. A digest of the protocol: as §1
In assay [14] the test system is Shigella flexneri. Nature of the assay: The relative ability of compound to promote the growth of Shigella flexneri SA 100, a strain lacking the ability to synthesize siderophores was measured as zone stimulation at concentration of 0.1 mM. A digest of the protocol:
(§3)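 S. flexneri SA100 grown overnight in Luria broth, seeded at 10^8/mL into Luria agar with EDDA (250 μg/mL). Compounds made as 10 mM aqueous stocks, diluted in water to 10, 1 or 0.1 mM. 10 μL applied on sterile paper disks. Incubated 37 °C, 18 h; diameters of growth-stimulation zones measured in mm.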

The test system of assay [15] is Shigella flexneri. The experiment in a line: The relative ability of compound to promote the growth of Shigella flexneri SA 100, a strain lacking the ability to synthesize siderophores was measured as zone stimulation at concentration of 10 mM. A digest of the protocol:
as §3

The test system of assay [16] is Shigella flexneri. The experiment in a line: The relative ability of compound to promote the growth of Shigella flexneri SA 100, a strain lacking the ability to synthesize siderophores was measured as zone stimulation at concentration of 1 mM. A digest of the protocol:
as §3

Converted amounts (≈) assume the structure as drawn.

By MIC is commonly meant the lowest concentration that inhibits growth of the organism. As to `CC(=O)N(O)CCC[C@H](NC(=O)[C@H](CCCN(O)C(C)=O)NC(=O)[C@@H](N)CCCN(O)C(C)=O)C(=O)N[C@@H](C(=O)NC1C(=O)N2C(C(=O)O)=C(Cl)CC[C@H]12)c1ccc(O)cc1` (some centres undefined), the MIC against Escherichia coli [1] was over 32 µg/mL; in the assay with Pseudomonas, over 128 µg/mL; against Salmonella [8] it was over 64 µg/mL; against Salmonella [9] it was 0.06 µg/mL (≈ 0.068 µM); in assay [13] it was over 128 µg/mL; against Streptococcus pneumoniae, over 64 µg/mL. The Cell growth is listed as 0.001 with Escherichia coli [2]; 0.019 in the assay with Escherichia coli [3]; 0.691 with Escherichia coli [4]; 0.001 with Escherichia coli [5]; 0.347 in the assay with Escherichia coli [6]; 1.59 in the assay on Escherichia coli [7]. For the same compound, the figures for the Cell growth with Shigella flexneri [10], in the assay with Shigella flexneri [11] and in the assay with Shigella flexneri [12] were 0.107, 0.974 and 0.001, respectively.
In the case of `CC(=O)N(O)CCC[C@H](NC(=O)[C@H](CCCN(O)C(C)=O)NC(=O)[C@@H](N)CCCN(O)C(C)=O)C(=O)N[C@@H](C(=O)NC1C(=O)N(OCC(=O)O)[C@H]1C)c1ccc(O)cc1` (some centres undefined), the values for the Zone of stimulation in the assay with Shigella flexneri [14], in the assay with Shigella flexneri [15] and in the assay on Shigella flexneri [16] were 0 mm, 31 mm and 16 mm, respectively.
Take `CC(=O)N(O)CCC[C@H](NC(=O)[C@H](CCCN(O)C(C)=O)NC(=O)[C@@H](N)CCCN(O)C(C)=O)C(=O)N[C@@H](C(=O)NC1C(=O)N2C(C(=O)O)=C(Cl)CC[C@H]12)c1ccccc1` (some centres undefined): the MIC is over 64 µg/mL against Escherichia coli [1]; over 128 µg/mL against Pseudomonas; over 128 µg/mL with Salmonella [8]; 0.125 µg/mL (≈ 0.144 µM) in the assay with Salmonella [9]; over 128 µg/mL in [13]; over 64 µg/mL with Streptococcus pneumoniae.
Take `CC(=O)N(O)CCC[C@H](NC(=O)[C@H](CCCN(O)C(C)=O)NC(=O)[C@@H](N)CCCN(O)C(C)=O)C(=O)N[C@@H](C(=O)NC1C(=O)N(OCC(=O)O)[C@H]1C)c1ccccc1` (some centres undefined): the Zone of stimulation with Shigella flexneri [14] came out at 0 mm; in the assay on Shigella flexneri [15], 28 mm; in the assay with Shigella flexneri [16] it was 12 mm.
With `N[C@@H](C(=O)N[C@@H]1C(=O)N2C(C(=O)O)=C(Cl)CS[C@H]12)c1ccccc1.O` [CEFACLOR], the MIC with Escherichia coli [1] was 1 µg/mL; with Pseudomonas it was over 128 µg/mL; in the assay with Salmonella [8], 1 µg/mL; in the assay on Salmonella [9], 0.25 µg/mL; in assay [13], 2 µg/mL; in the assay with Streptococcus pneumoniae it was 0.5 µg/mL.
Turning to `N[C@@H](C(=O)N[C@@H]1C(=O)N2C(C(=O)O)=C(Cl)CC[C@H]12)c1ccccc1` [LORACARBEF ANHYDROUS], the MIC with Escherichia coli [1] is 0.5 µg/mL (≈ 1.43 µM); in the assay with Pseudomonas, over 128 µg/mL; in the assay with Salmonella [8] it was 0.5 µg/mL (≈ 1.43 µM); with Salmonella [9], 0.25 µg/mL (≈ 0.715 µM); in assay [13] it was 2 µg/mL (≈ 5.72 µM); in the assay with Streptococcus pneumoniae, 1 µg/mL (≈ 2.86 µM).
